What was measured:
Format in all cases: nucleic-acid assay
Nucleic Acid [1] = test: Binding affinity to 5'-GCTAAAAAGAAAGAGAGATCG-3'/5'- CGATCTCTCTTTCTTTTTAGC-3' double stranded DNA assessed as melting temperature at 1.5 uM in sodium phosphate buffer at pH 7 by UV spectrophotometric analysis
Summary of the method: (§1)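 UV melting of triplexes between each modified TFO and the 21-bp duplex target, in 7 mM sodium phosphate buffer (pH 7.0), 140 mM KCl and 10 mM MgCl₂. Each oligonucleotide at 1.5 µM final. Absorbance followed at 260 nm from 5 °C to 85 °C, scanned at 0.5 °C/min, to give Tm.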

Nucleic Acid [2] = test: Binding affinity to5'-GCTAAAAAGACAGAGAGATCG-3'/5'- CGATCTCTCTGTCTTTTTAGC-3' double stranded DNA assessed as melting temperature at 1.5 uM in sodium phosphate buffer at pH 7 by UV spectrophotometric analysis; summary of the method: as §1
Nucleic Acid [3] = test: Binding affinity to 5'-GCTAAAAAGATAGAGAGATCG-3'/5'- CGATCTCTCTATCTTTTTAGC-3' double stranded DNA assessed as melting temperature at 1.5 uM in sodium phosphate buffer at pH 7 by UV spectrophotometric analysis; summary of the method: as §1
Nucleic Acid [4] = test: Binding affinity to 5'-GCTAAAAAGAGAGAGAGATCG-3'/5'- CGATCTCTCTCTCTTTTTAGC-3' double stranded DNA assessed as melting temperature at 1.5 uM in sodium phosphate buffer at pH 7 by UV spectrophotometric analysis; summary of the method: as §1

Structure (SMILES)	Tm (Nucleic Acid [1])	Tm (Nucleic Acid [2])	Tm (Nucleic Acid [3])	Tm (Nucleic Acid [4])
Cc1cn([C@H]2C[C@H](OP(=O)(O)OC[C@H]3O[C@@H](n4cc(C)c(=O)[nH]c4=O)C[C@@H]3OP(=O)(O)OC[C@H]3O[C@@H](n4cc(C)c(N)nc4=O)C[C@@H]3OP(=O)(O)OC[C@H]3O[C@@H](n4cc(C)c(=O)[nH]c4=O)C[C@@H]3OP(=O)(O)OC[C@H]3O[C@@H](n4cc(C)c(N)nc4=O)C[C@@H]3OP(=O)(O)OC[C@H]3O[C@@H](n4cc(C)c(=O)[nH]c4=O)C[C@@H]3OP(=O)(O)OC[C@H]3O[C@@H](c4cn(-c5cccc(C(=O)O)c5)nn4)C[C@@H]3OP(=O)(O)OC[C@H]3O[C@@H](n4cc(C)c(=O)[nH]c4=O)C[C@@H]3OP(=O)(O)OC[C@H]3O[C@@H](n4cc(C)c(N)nc4=O)C[C@@H]3OP(=O)(O)OC[C@H]3O[C@@H](n4cc(C)c(=O)[nH]c4=O)C[C@@H]3OP(=O)(O)OC[C@H]3O[C@@H](n4cc(C)c(=O)[nH]c4=O)C[C@@H]3OP(=O)(O)OC[C@H]3O[C@@H](n4cc(C)c(=O)[nH]c4=O)C[C@@H]3OP(=O)(O)OC[C@H]3O[C@@H](n4cc(C)c(=O)[nH]c4=O)C[C@@H]3OP(=O)(O)OC[C@H]3O[C@@H](n4cc(C)c(=O)[nH]c4=O)C[C@@H]3O)[C@@H](COP(=O)(O)O[C@H]3C[C@H](n4cc(C)c(=O)[nH]c4=O)O[C@@H]3CO)O2)c(=O)nc1N	< 10 °C	22 °C	15 °C	< 10 °C
CC(=O)NCCn1cc([C@H]2C[C@H](OP(=O)(O)OC[C@H]3O[C@@H](n4cc(C)c(=O)[nH]c4=O)C[C@@H]3OP(=O)(O)OC[C@H]3O[C@@H](n4cc(C)c(N)nc4=O)C[C@@H]3OP(=O)(O)OC[C@H]3O[C@@H](n4cc(C)c(=O)[nH]c4=O)C[C@@H]3OP(=O)(O)OC[C@H]3O[C@@H](n4cc(C)c(=O)[nH]c4=O)C[C@@H]3OP(=O)(O)OC[C@H]3O[C@@H](n4cc(C)c(=O)[nH]c4=O)C[C@@H]3OP(=O)(O)OC[C@H]3O[C@@H](n4cc(C)c(=O)[nH]c4=O)C[C@@H]3OP(=O)(O)OC[C@H]3O[C@@H](n4cc(C)c(=O)[nH]c4=O)C[C@@H]3O)[C@@H](COP(=O)(O)O[C@H]3C[C@H](n4cc(C)c(=O)[nH]c4=O)O[C@@H]3COP(=O)(O)O[C@H]3C[C@H](n4cc(C)c(N)nc4=O)O[C@@H]3COP(=O)(O)O[C@H]3C[C@H](n4cc(C)c(=O)[nH]c4=O)O[C@@H]3COP(=O)(O)O[C@H]3C[C@H](n4cc(C)c(N)nc4=O)O[C@@H]3COP(=O)(O)O[C@H]3C[C@H](n4cc(C)c(=O)[nH]c4=O)O[C@@H]3COP(=O)(O)O[C@H]3C[C@H](n4cc(C)c(N)nc4=O)O[C@@H]3COP(=O)(O)O[C@H]3C[C@H](n4cc(C)c(=O)[nH]c4=O)O[C@@H]3CO)O2)nn1	14 °C	20 °C	14 °C	< 10 °C
Cc1cn([C@H]2C[C@H](OP(=O)(O)OC[C@H]3O[C@@H](n4cc(C)c(=O)[nH]c4=O)C[C@@H]3OP(=O)(O)OC[C@H]3O[C@@H](n4cc(C)c(N)nc4=O)C[C@@H]3OP(=O)(O)OC[C@H]3O[C@@H](n4cc(C)c(=O)[nH]c4=O)C[C@@H]3OP(=O)(O)OC[C@H]3O[C@@H](n4cc(C)c(N)nc4=O)C[C@@H]3OP(=O)(O)OC[C@H]3O[C@@H](n4cc(C)c(=O)[nH]c4=O)C[C@@H]3OP(=O)(O)OC[C@H]3O[C@@H](c4cn(-c5cccc(CO)c5)nn4)C[C@@H]3OP(=O)(O)OC[C@H]3O[C@@H](n4cc(C)c(=O)[nH]c4=O)C[C@@H]3OP(=O)(O)OC[C@H]3O[C@@H](n4cc(C)c(N)nc4=O)C[C@@H]3OP(=O)(O)OC[C@H]3O[C@@H](n4cc(C)c(=O)[nH]c4=O)C[C@@H]3OP(=O)(O)OC[C@H]3O[C@@H](n4cc(C)c(=O)[nH]c4=O)C[C@@H]3OP(=O)(O)OC[C@H]3O[C@@H](n4cc(C)c(=O)[nH]c4=O)C[C@@H]3OP(=O)(O)OC[C@H]3O[C@@H](n4cc(C)c(=O)[nH]c4=O)C[C@@H]3OP(=O)(O)OC[C@H]3O[C@@H](n4cc(C)c(=O)[nH]c4=O)C[C@@H]3O)[C@@H](COP(=O)(O)O[C@H]3C[C@H](n4cc(C)c(=O)[nH]c4=O)O[C@@H]3CO)O2)c(=O)nc1N	< 10 °C	23 °C	14 °C	< 10 °C
Cc1cn([C@H]2C[C@H](OP(=O)(O)OC[C@H]3O[C@@H](n4cc(C)c(=O)[nH]c4=O)C[C@@H]3OP(=O)(O)OC[C@H]3O[C@@H](n4cc(C)c(N)nc4=O)C[C@@H]3OP(=O)(O)OC[C@H]3O[C@@H](n4cc(C)c(=O)[nH]c4=O)C[C@@H]3OP(=O)(O)OC[C@H]3O[C@@H](n4cc(C)c(N)nc4=O)C[C@@H]3OP(=O)(O)OC[C@H]3O[C@@H](n4cc(C)c(=O)[nH]c4=O)C[C@@H]3OP(=O)(O)OC[C@H]3O[C@@H](c4cn(C5CCCCC5)nn4)C[C@@H]3OP(=O)(O)OC[C@H]3O[C@@H](n4cc(C)c(=O)[nH]c4=O)C[C@@H]3OP(=O)(O)OC[C@H]3O[C@@H](n4cc(C)c(N)nc4=O)C[C@@H]3OP(=O)(O)OC[C@H]3O[C@@H](n4cc(C)c(=O)[nH]c4=O)C[C@@H]3OP(=O)(O)OC[C@H]3O[C@@H](n4cc(C)c(=O)[nH]c4=O)C[C@@H]3OP(=O)(O)OC[C@H]3O[C@@H](n4cc(C)c(=O)[nH]c4=O)C[C@@H]3OP(=O)(O)OC[C@H]3O[C@@H](n4cc(C)c(=O)[nH]c4=O)C[C@@H]3OP(=O)(O)OC[C@H]3O[C@@H](n4cc(C)c(=O)[nH]c4=O)C[C@@H]3O)[C@@H](COP(=O)(O)O[C@H]3C[C@H](n4cc(C)c(=O)[nH]c4=O)O[C@@H]3CO)O2)c(=O)nc1N	< 10 °C	20 °C	12 °C	< 10 °C
Cc1cn([C@H]2C[C@H](OP(=O)(O)OC[C@H]3O[C@@H](n4cc(C)c(=O)[nH]c4=O)C[C@@H]3OP(=O)(O)OC[C@H]3O[C@@H](n4cc(C)c(N)nc4=O)C[C@@H]3OP(=O)(O)OC[C@H]3O[C@@H](n4cc(C)c(=O)[nH]c4=O)C[C@@H]3OP(=O)(O)OC[C@H]3O[C@@H](n4cc(C)c(N)nc4=O)C[C@@H]3OP(=O)(O)OC[C@H]3O[C@@H](n4cc(C)c(=O)[nH]c4=O)C[C@@H]3OP(=O)(O)OC[C@H]3O[C@@H](c4cn(-c5cccc(O)c5)nn4)C[C@@H]3OP(=O)(O)OC[C@H]3O[C@@H](n4cc(C)c(=O)[nH]c4=O)C[C@@H]3OP(=O)(O)OC[C@H]3O[C@@H](n4cc(C)c(N)nc4=O)C[C@@H]3OP(=O)(O)OC[C@H]3O[C@@H](n4cc(C)c(=O)[nH]c4=O)C[C@@H]3OP(=O)(O)OC[C@H]3O[C@@H](n4cc(C)c(=O)[nH]c4=O)C[C@@H]3OP(=O)(O)OC[C@H]3O[C@@H](n4cc(C)c(=O)[nH]c4=O)C[C@@H]3OP(=O)(O)OC[C@H]3O[C@@H](n4cc(C)c(=O)[nH]c4=O)C[C@@H]3OP(=O)(O)OC[C@H]3O[C@@H](n4cc(C)c(=O)[nH]c4=O)C[C@@H]3O)[C@@H](COP(=O)(O)O[C@H]3C[C@H](n4cc(C)c(=O)[nH]c4=O)O[C@@H]3CO)O2)c(=O)nc1N	< 10 °C	21 °C	14 °C	< 10 °C

Now from value to compound:

Tm (Nucleic Acid [1])	Tm (Nucleic Acid [2])	Tm (Nucleic Acid [3])	Tm (Nucleic Acid [4])	Structure (SMILES)
< 10 °C	21 °C	13 °C	< 10 °C	Cc1ccc(-n2cc([C@H]3C[C@H](OP(=O)(O)OC[C@H]4O[C@@H](n5cc(C)c(=O)[nH]c5=O)C[C@@H]4OP(=O)(O)OC[C@H]4O[C@@H](n5cc(C)c(N)nc5=O)C[C@@H]4OP(=O)(O)OC[C@H]4O[C@@H](n5cc(C)c(=O)[nH]c5=O)C[C@@H]4OP(=O)(O)OC[C@H]4O[C@@H](n5cc(C)c(=O)[nH]c5=O)C[C@@H]4OP(=O)(O)OC[C@H]4O[C@@H](n5cc(C)c(=O)[nH]c5=O)C[C@@H]4OP(=O)(O)OC[C@H]4O[C@@H](n5cc(C)c(=O)[nH]c5=O)C[C@@H]4OP(=O)(O)OC[C@H]4O[C@@H](n5cc(C)c(=O)[nH]c5=O)C[C@@H]4O)[C@@H](COP(=O)(O)O[C@H]4C[C@H](n5cc(C)c(=O)[nH]c5=O)O[C@@H]4COP(=O)(O)O[C@H]4C[C@H](n5cc(C)c(N)nc5=O)O[C@@H]4COP(=O)(O)O[C@H]4C[C@H](n5cc(C)c(=O)[nH]c5=O)O[C@@H]4COP(=O)(O)O[C@H]4C[C@H](n5cc(C)c(N)nc5=O)O[C@@H]4COP(=O)(O)O[C@H]4C[C@H](n5cc(C)c(=O)[nH]c5=O)O[C@@H]4COP(=O)(O)O[C@H]4C[C@H](n5cc(C)c(N)nc5=O)O[C@@H]4COP(=O)(O)O[C@H]4C[C@H](n5cc(C)c(=O)[nH]c5=O)O[C@@H]4CO)O3)nn2)cc1
12 °C	23 °C	18 °C	< 10 °C	Cc1cn([C@H]2C[C@H](OP(=O)(O)OC[C@H]3O[C@@H](n4cc(C)c(=O)[nH]c4=O)C[C@@H]3OP(=O)(O)OC[C@H]3O[C@@H](n4cc(C)c(N)nc4=O)C[C@@H]3OP(=O)(O)OC[C@H]3O[C@@H](n4cc(C)c(=O)[nH]c4=O)C[C@@H]3OP(=O)(O)OC[C@H]3O[C@@H](n4cc(C)c(N)nc4=O)C[C@@H]3OP(=O)(O)OC[C@H]3O[C@@H](n4cc(C)c(=O)[nH]c4=O)C[C@@H]3OP(=O)(O)OC[C@H]3O[C@@H](c4cn(-c5ccc(N)cc5)nn4)C[C@@H]3OP(=O)(O)OC[C@H]3O[C@@H](n4cc(C)c(=O)[nH]c4=O)C[C@@H]3OP(=O)(O)OC[C@H]3O[C@@H](n4cc(C)c(N)nc4=O)C[C@@H]3OP(=O)(O)OC[C@H]3O[C@@H](n4cc(C)c(=O)[nH]c4=O)C[C@@H]3OP(=O)(O)OC[C@H]3O[C@@H](n4cc(C)c(=O)[nH]c4=O)C[C@@H]3OP(=O)(O)OC[C@H]3O[C@@H](n4cc(C)c(=O)[nH]c4=O)C[C@@H]3OP(=O)(O)OC[C@H]3O[C@@H](n4cc(C)c(=O)[nH]c4=O)C[C@@H]3OP(=O)(O)OC[C@H]3O[C@@H](n4cc(C)c(=O)[nH]c4=O)C[C@@H]3O)[C@@H](COP(=O)(O)O[C@H]3C[C@H](n4cc(C)c(=O)[nH]c4=O)O[C@@H]3CO)O2)c(=O)nc1N

— ChEMBL document CHEMBL1949561, “Synthesis and triplex-forming ability of oligonucleotides bearing 1-substituted 1H-1,2,3-triazole nucleobases” (Bioorg Med Chem, 2011)
